# Results published in ChEMBL document CHEMBL1144729, “N-pyridin-3-yl- and N-quinolin-3-yl-benzamides: modulators of human vanilloid receptor 1 (TRPV1)” (Bioorg Med Chem Lett, 2008).
# Assays:
# [1] = molecular target: T1, Transient receptor potential cation channel subfamily V member 1 (Homo sapiens, UniProt Q8NER1); assay: Activity at human TRPV1 in HEK cells assessed by measuring capsaicin-induced calcium level by FLIPR technology; format: cell-based, HEK293
# Procedure, shortened: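 Stably transfected hTRPV1/HEK cells plated on poly-D-lysine and used 2 days later. Loaded with Fluo-3/AM for 1 h, then given a single concentration of compound. Antagonist potency protocol taken from earlier work.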
# [2] = molecular target: T1, Transient receptor potential cation channel subfamily V member 1; assay: Displacement of [3H]RTX from human TRPV1 receptor expressed in HEK293 cells; format: cell-based
# Procedure, shortened: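 Membranes from HEK293 stably expressing human TRPV1, prepared by homogenisation and differential centrifugation. Binding buffer: 20 mM Hepes pH 7.4, 5.8 mM NaCl, 320 mM sucrose, 2 mM MgCl2, 0.75 mM CaCl2, 5 mM KCl. Incubated 60 min at 37 °C with 0.3–0.6 nM [3H]-RTX. Cooled on ice, alpha-acid glycoprotein added, pellet counted by scintillation. Nonspecific binding defined with 200 nM unlabeled RTX.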
# [3] = Metabolic stability in human liver microsomes after 15 mins; format: ADME, Microsome; conditions: read-out: Stability
# Procedure, shortened: (§1)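 Compound incubated with rat or human liver microsomes. Percent of parent remaining measured after 15 min.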
# [4] = Metabolic stability in rat liver microsomes after 15 mins; format: ADME, Microsome; conditions: read-out: Stability; procedure, shortened: as §1
# [5] = Clearance in Sprague-Dawley rat; format: ADME, organism-based; conditions: in vivo
# Procedure, shortened: (§2)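 Pharmacokinetics measured in male Sprague–Dawley rats after intravenous and oral dosing.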
# [6] = Elimination half life in Sprague-Dawley rat; format: ADME, organism-based; conditions: in vivo; procedure, shortened: as §2
# [7] = Oral bioavailability in Sprague-Dawley rat; format: ADME, organism-based; conditions: in vivo; procedure, shortened: as §2
# Rattus norvegicus = assay: Reversal of CFA-induced thermal hyperalgesia in Sprague-Dawley rat at 30 mg/kg, po; format: functional
# Procedure, shortened: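 Thermal hyperalgesia induced by CFA injection in Sprague–Dawley rats. Radiant-heat withdrawal latency measured on a warm glass surface after about 10 min acclimation, before and 24 h after CFA. Single oral dose given, latencies reassessed at 100 min post-dose and compared with vehicle. Analysis by two-way ANOVA with Bonferroni post hoc test, p < 0.05.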
# T1 sequence (Q8NER1 whole entry): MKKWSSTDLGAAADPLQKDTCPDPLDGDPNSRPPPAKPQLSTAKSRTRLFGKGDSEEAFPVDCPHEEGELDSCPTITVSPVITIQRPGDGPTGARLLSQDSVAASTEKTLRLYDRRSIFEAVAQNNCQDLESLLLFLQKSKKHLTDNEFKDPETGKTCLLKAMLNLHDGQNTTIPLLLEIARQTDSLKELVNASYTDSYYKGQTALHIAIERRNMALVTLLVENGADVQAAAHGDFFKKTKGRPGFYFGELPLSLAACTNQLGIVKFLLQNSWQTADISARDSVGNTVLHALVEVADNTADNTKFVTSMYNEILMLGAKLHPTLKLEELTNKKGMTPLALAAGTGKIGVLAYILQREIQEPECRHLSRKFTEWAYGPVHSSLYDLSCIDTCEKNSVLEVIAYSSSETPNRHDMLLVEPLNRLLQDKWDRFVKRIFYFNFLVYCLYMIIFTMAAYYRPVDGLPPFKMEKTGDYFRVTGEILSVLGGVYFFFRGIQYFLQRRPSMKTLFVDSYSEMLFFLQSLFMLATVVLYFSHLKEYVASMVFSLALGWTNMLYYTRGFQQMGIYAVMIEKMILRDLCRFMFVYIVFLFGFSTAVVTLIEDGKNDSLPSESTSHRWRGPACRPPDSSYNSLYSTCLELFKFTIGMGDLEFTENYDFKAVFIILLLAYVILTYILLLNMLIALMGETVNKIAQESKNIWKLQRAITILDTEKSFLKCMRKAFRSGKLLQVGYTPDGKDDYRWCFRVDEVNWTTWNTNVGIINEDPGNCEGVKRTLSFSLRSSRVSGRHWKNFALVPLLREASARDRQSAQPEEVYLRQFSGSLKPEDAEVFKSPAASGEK
Structure (SMILES),IC50 [1] [nM],Ki [2] [nM],EC50 [1] [nM],other results
CCCCCCCCCCc1ccc(C(=O)Nc2cccnc2)cc1,,607,> 30000,
CCCCc1ccc(C(=O)Nc2cnc3ccccc3c2)cc1,230,53,,
CCCCCc1ccc(CC(=O)Nc2cccnc2)cc1,,7260,> 5000,
CCCCCc1ccc(NC(=O)c2cccnc2)cc1,,> 3000,> 5000,
CCCCCCCc1ccc(C(=O)Nc2cnc3ccccc3c2)cc1,> 30000,3520,,
CN(c1ccc(C(=O)Nc2cnc3ccccc3c2)cc1)C1CCCCC1,,,,remaining at 0.25 h [3]: 25%; remaining at 0.25 h [4]: 45%; clearance [5]: 20 mL/min/kg; half-life [6]: 1.67 h; bioavailability [7]: 70%; Activity (Rattus norvegicus): > 80%

# More lines, main results first:
IC50 [1] [nM],Ki [2] [nM],EC50 [1] [nM],Structure (SMILES),other results
66,,,CCCCN(C)c1ccc(C(=O)Nc2cnc3ccccc3c2)cc1,
,15,,CCCCCCCCN(C)c1ccc(C(=O)Nc2cnc3ccccc3c2)cc1,
130,60,,CCCc1ccc(C(=O)Nc2cnc3ccccc3c2)cc1,
170,16,,CN(CC1CCCCC1)c1ccc(C(=O)Nc2cnc3ccccc3c2)cc1,
